Experiments:
[1] = target: T1, C-C chemokine receptor type 2 (Homo sapiens, UniProt P41597); assay: Displacement of [125I]-CCL2 from human CCR2 receptor expressed in human U2OS cell membranes
In short: (§1)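 Membranes from U2OS cells stably expressing human CCR2 were used in a ¹²⁵I-CCL2 displacement binding assay. The cells were grown at 37 °C, 5% CO₂ in McCoy's 5a with 10% FCS plus G418, hygromycin and zeocin selection. Ki was derived from IC₅₀ by the Cheng–Prusoff equation. Weak binders are reported as percent displacement at 1 μM. n = 3.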
Target sequence in this assay (P41597 whole entry): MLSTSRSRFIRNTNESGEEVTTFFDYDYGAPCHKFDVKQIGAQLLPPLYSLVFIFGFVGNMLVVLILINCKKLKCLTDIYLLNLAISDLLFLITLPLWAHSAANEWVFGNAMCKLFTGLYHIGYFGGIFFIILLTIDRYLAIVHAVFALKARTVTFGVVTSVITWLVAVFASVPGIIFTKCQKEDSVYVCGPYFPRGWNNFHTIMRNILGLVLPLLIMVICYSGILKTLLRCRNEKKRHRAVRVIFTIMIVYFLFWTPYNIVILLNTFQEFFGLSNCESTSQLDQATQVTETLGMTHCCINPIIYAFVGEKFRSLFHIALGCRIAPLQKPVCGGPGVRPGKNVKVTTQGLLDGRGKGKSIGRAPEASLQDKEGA

[2] = target: T1, C-C chemokine receptor type 2; assay: Displacement of [3H]INCB3344 from human CCR2 receptor expressed in human U2OS cell membrane assessed as kinetic rate index at Ki by dual-point competition association assay relative to control
Target sequence in this assay (P41597 whole entry, looked up): as the sequence (P41597 whole entry) above

[3] = target: T1, C-C chemokine receptor type 2; assay: Displacement of [3H]INCB3344 from human CCR2 receptor expressed in human U2OS cell membrane assessed as residence time
Target sequence in this assay (P41597 whole entry, looked up): as the sequence (P41597 whole entry) above

[4] = target: T1, C-C chemokine receptor type 2; assay: Displacement of [125I]-CCL2 from human CCR2 receptor expressed in human U2OS cell membrane at 1 uM relative to control; assay type: cell membranes; in short: as §1
Target sequence in this assay (P41597 whole entry, looked up): as the sequence (P41597 whole entry) above

| SMILES | Ki [1] | Ratio [2] | TIME [3] | inhibition [4] |
| --- | --- | --- | --- | --- |
| CC(C)[C@]1(C(=O)NCc2cc(C(F)(F)F)cc(C(F)(F)F)c2)CC[C@@H](NC2CCc3c(O)cccc32)C1 (some centres undefined) | 86 nM | 0.6 | – | – |
| CC(C)[C@]1(C(=O)NCc2cc(C(F)(F)F)cc(C(F)(F)F)c2)CC[C@@H](NC2CCc3ccc(C#N)cc32)C1 (some centres undefined) | 54 nM | 0.6 | – | – |
| CC(C)[C@]1(C(=O)NCc2cc(C(F)(F)F)cc(C(F)(F)F)c2)CC[C@@H](NC2CCc3cc(Br)ccc32)C1 (mixture of isomers) [listing 2 of 2 here] | – | 1.1 | 1.57 h | – |
| Cc1ccc2c(c1)C(N[C@@H]1CC[C@@](C(=O)NCc3cc(C(F)(F)F)cc(C(F)(F)F)c3)(C(C)C)C1)CC2 (some centres undefined) | 55 nM | 0.8 | – | – |
| CC(C)[C@]1(C(=O)NCc2cc(C(F)(F)F)cc(C(F)(F)F)c2)CC[C@@H](NC2CCc3cc(F)ccc32)C1 (some centres undefined) | – | – | – | 30% |
| CC(C)[C@]1(C(=O)NCc2cc(C(F)(F)F)cc(C(F)(F)F)c2)CC[C@@H](NC2CCc3cc(Br)ccc32)C1 (stereo in doubt; 22b) [listing 1 of 2 here] | 289 nM | – | – | – |
| CC(C)[C@]1(C(=O)NCc2cc(C(F)(F)F)cc(C(F)(F)F)c2)CC[C@@H](NC2CCCc3c(Br)cccc32)C1 (some centres undefined) | – | – | – | 48% |
| CC(C)[C@]1(C(=O)NCc2cc(C(F)(F)F)cc(C(F)(F)F)c2)CC[C@@H](NC2CCc3cc(Br)ccc32)C1 (stereo in doubt; 22b) [listing 2 of 2 here] | – | – | 1.28 h | – |
| CC(C)[C@]1(C(=O)NCc2cc(C(F)(F)F)cc(C(F)(F)F)c2)CC[C@@H](NC2CCc3cc(Br)ccc32)C1 (single isomer, unassigned; diastereomer 1) [listing 2 of 2 here] | – | – | 2.25 h | – |
| CC(C)[C@]1(C(=O)NCc2cc(C(F)(F)F)cc(C(F)(F)F)c2)CC[C@@H](NCCc2ccccc2)C1 | 2400 nM | – | – | – |
| Cc1cccc2c1CCC2N[C@@H]1CC[C@@](C(=O)NCc2cc(C(F)(F)F)cc(C(F)(F)F)c2)(C(C)C)C1 (some centres undefined) | – | – | – | 26% |
| CC(C)[C@]1(C(=O)NCc2cc(C(F)(F)F)cc(C(F)(F)F)c2)CC[C@@H](NC2CCCCC2)C1 | 110 nM | – | 0.0317 h | – |
| CC(C)[C@]1(C(=O)NCc2cc(C(F)(F)F)cc(C(F)(F)F)c2)CC[C@@H](NC2CCc3ccccc32)C1 (some centres undefined) | 50 nM | 0.7 | 0.158 h | – |
| CC(C)[C@]1(C(=O)NCc2cc(C(F)(F)F)cc(C(F)(F)F)c2)CC[C@@H](NC2CCc3c(C#N)cccc32)C1 (some centres undefined) | 70 nM | 0.8 | – | – |
| COc1cccc2c1CCC2N[C@@H]1CC[C@@](C(=O)NCc2cc(C(F)(F)F)cc(C(F)(F)F)c2)(C(C)C)C1 (some centres undefined) | – | – | – | 30% |
| CC(C)[C@]1(C(=O)NCc2cc(C(F)(F)F)cc(C(F)(F)F)c2)CC[C@@H](NC2CCCc3c(C(=O)O)cccc32)C1 (some centres undefined) | – | – | – | 0% |
| CC(C)[C@]1(C(=O)NCc2cc(C(F)(F)F)cc(C(F)(F)F)c2)CC[C@@H](NCc2ccccc2)C1 | 437 nM | – | – | – |
| CC(C)[C@]1(C(=O)NCc2cc(C(F)(F)F)cc(C(F)(F)F)c2)CC[C@@H](NC2CCc3ccc(Cl)cc32)C1 (some centres undefined) | – | – | – | 28% |
| CC(C)[C@]1(C(=O)NCc2cc(C(F)(F)F)cc(C(F)(F)F)c2)CC[C@@H](NCCCc2ccccc2)C1 | 134 nM | – | – | – |
| COc1ccc2c(c1OC)CCC2N[C@@H]1CC[C@@](C(=O)NCc2cc(C(F)(F)F)cc(C(F)(F)F)c2)(C(C)C)C1 (some centres undefined) | 130 nM | – | – | – |

Now from value to compound:

| Ki [1] | Ratio [2] | TIME [3] | inhibition [4] | SMILES |
| --- | --- | --- | --- | --- |
| 6.3 nM | 0.6 | – | – | CC(C)[C@]1(C(=O)NCc2cc(C(F)(F)F)cc(C(F)(F)F)c2)CC[C@@H](NC2CCc3cc4c(cc32)OCO4)C1 (some centres undefined) |
| 35 nM | 0.8 | – | – | CC(C)[C@]1(C(=O)NCc2cc(C(F)(F)F)cc(C(F)(F)F)c2)CC[C@@H](NC2CCCc3c(O)cccc32)C1 (some centres undefined) |
| 7.2 nM | – | – | – | CC(C)[C@]1(C(=O)NCc2cc(C(F)(F)F)cc(C(F)(F)F)c2)CC[C@@H](NC2CCc3cc(Br)ccc32)C1 (mixture of isomers) [listing 1 of 2 here] |
| 43 nM | 0.8 | – | – | CC(C)[C@]1(C(=O)NCc2cc(C(F)(F)F)cc(C(F)(F)F)c2)CC[C@@H](NC2CCc3c(N)cccc32)C1 (some centres undefined) |
| 33 nM | 0.6 | 0.0933 h | – | CC(C)[C@]1(C(=O)NCc2cc(C(F)(F)F)cc(C(F)(F)F)c2)CC[C@@H](NC2CCCc3ccccc32)C1 (some centres undefined) |
| 3.6 nM | – | – | – | CC(C)[C@]1(C(=O)NCc2cc(C(F)(F)F)cc(C(F)(F)F)c2)CC[C@@H](NC2CCc3cc(Br)ccc32)C1 (single isomer, unassigned; diastereomer 1) [listing 1 of 2 here] |
| 27 nM | 0.7 | – | – | COc1cccc2c1CCCC2N[C@@H]1CC[C@@](C(=O)NCc2cc(C(F)(F)F)cc(C(F)(F)F)c2)(C(C)C)C1 (some centres undefined) |
| 31 nM | – | 0.0717 h | – | CC(C)[C@]1(C(=O)NCc2cc(C(F)(F)F)cc(C(F)(F)F)c2)CC[C@@H](NC2CCSCC2)C1 |
| 6.1 nM | 0.6 | – | – | COc1ccc2c(c1)CCC2N[C@@H]1CC[C@@](C(=O)NCc2cc(C(F)(F)F)cc(C(F)(F)F)c2)(C(C)C)C1 (some centres undefined) |
| 29 nM | 0.7 | – | – | CC(C)[C@]1(C(=O)NCc2cc(C(F)(F)F)cc(C(F)(F)F)c2)CC[C@@H](NC2CCc3cc(O)ccc32)C1 (some centres undefined) |
| 18 nM | 1.1 | 0.933 h | – | CC(C)[C@]1(C(=O)NCc2cc(C(F)(F)F)cc(C(F)(F)F)c2)CC[C@@H](NC2CCc3cc(Cl)ccc32)C1 (some centres undefined) |
| 3.9 nM | 0.7 | – | – | COc1cc2c(cc1OC)C(N[C@@H]1CC[C@@](C(=O)NCc3cc(C(F)(F)F)cc(C(F)(F)F)c3)(C(C)C)C1)CC2 (some centres undefined) |
| 6.8 nM | – | 0.04 h | – | CC(C)[C@]1(C(=O)NCc2cc(C(F)(F)F)cc(C(F)(F)F)c2)CC[C@@H](NC2CCOCC2)C1 |
